The record followed here is PubChem BioAssay.

The source made the active and inactive calls.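 The calls were made as follows, unless noted: active = viability at or below 30% in both replicate assays; inconclusive = viability at or below 30% in just one of the two assays; inactive = the rest.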

A short description of test [1]: Her2 expression decrease, cell viability multiplex – SKBR3 breast tumor cells, AlphaScreen, ATP viability, primary screen (AID 461;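 active = Her2 level under about 52% in both replicate screens, with viability over 70% of control, limit read from the data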;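 as to Her2 level: lower value means less Her2 protein in the cells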;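 as to viability: percent of carrier control wells set as 100% viability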). The conditions noted are these: SKBR3 Her2 protein level, 18-24 h, measured here: SKBR3 viability, ATP luminescence, at 10 µM. (In general: Bead proximity is the source of the signal in Alpha formats.)
For test [2], the target named is Receptor tyrosine-protein kinase erbB-2 (Homo sapiens) (UniProt P04626). The description is as above. Conditions: 18-24 h, at 10 µM, stronger effect = lower value.
Chain of Receptor tyrosine-protein kinase erbB-2 (Homo sapiens) (P04626 whole entry, looked up): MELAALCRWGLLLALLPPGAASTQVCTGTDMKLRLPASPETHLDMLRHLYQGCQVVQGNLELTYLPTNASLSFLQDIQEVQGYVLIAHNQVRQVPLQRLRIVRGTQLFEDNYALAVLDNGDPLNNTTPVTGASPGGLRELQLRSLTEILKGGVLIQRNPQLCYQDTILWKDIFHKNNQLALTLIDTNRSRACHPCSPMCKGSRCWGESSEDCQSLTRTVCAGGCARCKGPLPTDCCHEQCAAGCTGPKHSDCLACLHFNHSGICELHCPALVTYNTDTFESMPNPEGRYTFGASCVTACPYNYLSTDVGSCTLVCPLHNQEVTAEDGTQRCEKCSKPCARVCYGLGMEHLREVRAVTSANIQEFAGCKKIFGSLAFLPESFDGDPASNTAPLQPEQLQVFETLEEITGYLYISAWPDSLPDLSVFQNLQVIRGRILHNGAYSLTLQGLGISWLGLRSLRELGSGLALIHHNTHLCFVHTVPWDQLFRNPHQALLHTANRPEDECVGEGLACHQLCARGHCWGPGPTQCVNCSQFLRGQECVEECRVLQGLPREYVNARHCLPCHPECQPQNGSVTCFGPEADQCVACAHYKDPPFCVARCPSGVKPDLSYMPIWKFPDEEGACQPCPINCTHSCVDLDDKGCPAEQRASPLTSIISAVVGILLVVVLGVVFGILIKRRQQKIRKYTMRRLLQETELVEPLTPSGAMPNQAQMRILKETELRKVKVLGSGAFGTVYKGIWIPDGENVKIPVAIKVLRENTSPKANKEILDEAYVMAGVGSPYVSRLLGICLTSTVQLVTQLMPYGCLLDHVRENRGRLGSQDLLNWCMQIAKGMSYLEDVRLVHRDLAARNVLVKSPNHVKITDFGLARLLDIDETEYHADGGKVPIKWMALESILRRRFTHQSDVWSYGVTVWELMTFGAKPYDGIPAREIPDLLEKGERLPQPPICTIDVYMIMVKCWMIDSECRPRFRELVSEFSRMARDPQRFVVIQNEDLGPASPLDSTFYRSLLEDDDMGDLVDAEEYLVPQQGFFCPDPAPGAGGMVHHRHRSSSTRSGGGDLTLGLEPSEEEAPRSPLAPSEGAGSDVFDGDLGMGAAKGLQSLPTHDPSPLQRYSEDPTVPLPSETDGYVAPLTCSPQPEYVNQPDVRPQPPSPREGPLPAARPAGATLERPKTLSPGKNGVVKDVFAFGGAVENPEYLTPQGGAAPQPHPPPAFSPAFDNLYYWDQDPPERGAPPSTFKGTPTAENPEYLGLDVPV
The nature of test [3]: reduced viability of SK-BR-3 breast cancer cells – cell-based, 24 h, human, pilot screen (AID 572;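 active = viability at or below 10% of carrier control in both of two separate runs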;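 also: compound exposure lasted between 18 and 24 h rather than exactly 24 h; 100% = carrier-treated control wells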). Conditions: SK-BR-3 viability, CellTiter-Glo luminescence, at 10 µM, stronger effect = lower value. For orientation: In ATP-based viability assays light output follows the ATP content of the culture.
A short description of test [4]: HUVEC growth inhibition – cell-based, human, primary screen (AID 575).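 Also: 100% = median of untreated cell wells with 0.1% DMSO on each plate.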 The conditions noted are these: HUVEC proliferation, CellTiter-Glo luminescence, 72 h; at 10 µM; stronger effect = lower value. In a few lines: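 material = primary HUVEC, no more than 12 passages | input = 1250 cells per well | controls = vehicle and MePR control wells | measured by = CTG luminescence | times = 72 h compound incubation | format = collagen-coated 384-well format | read-out = % viability vs DMSO wells | doses = single 10 µM dose, 0.1% DMSO, from 5x medium stock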

A short description of test [5]: H69AR cell proliferation blockers – human, duplicate replicates, primary screen (AID 580;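 active = viability at or under a set limit in both replicates, limit being median viability minus 3 SD, cut at about 48% in these data, passing the limit was not always enough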;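 also: 100% = mean luminescence of untreated wells and 0% = no signal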). Conditions: H69AR lung tumor cells viability, ATP luminescence, 72 h; at 10 µM; stronger effect = lower value.
The nature of test [6]: MRP1 drug-resistance reversers in H69AR cells – cell-based, doxorubicin co-treatment, pilot screen (AID 601;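 active = viability loss from added drug above about 55%, and viability with drug at most 40%, in both replicates, limit read from the data, passing the limit was not always enough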). Conditions: CellTiter-Glo, 72 h, at 10 µM; for differential viability (reversal): stronger effect = higher value.
Test [7] can be described thus: yeast transport mutant growth inhibition pilot in 384-well plates, post-Golgi transport modulator project (AID 636; in the data active = inhibition above about 31%). Conditions: absorbance 615 nm, about 18 h, stronger effect = higher value.
Test [8] can be described thus: growth suppression of yeast trafficking mutant, preliminary HTS, modulators of trafficking downstream of Golgi apparatus project, 1536-format plate, OD 615 nm (AID 637; in the data active = inhibition above about 30%). The conditions noted are these: yeast transport mutant growth, absorbance 615 nm, 18 h; stronger effect = higher value.
The mark [9] stands for this setting: H69AR cells + 2 uM doxorubicin, measured here: viability with 2 uM doxorubicin, stronger effect = lower value.
Where [10] appears, read: H69AR cells, compound alone cytotoxicity.

`CN1C(=O)C2(NCCc3c2[nH]c2ccccc32)c2ccccc21` (stereo not given): the viability (commonly a read-out of living cells in per cent, often relative to untreated cells) is 114% in test [1]; 114% (inactive) in test [3]; 86.8% (inactive) in test [4]; 109% (inactive) in test [5]; 96% in test [6] (setting [9]); 109% in test [6] (setting [10]). Moreover, the Her2 level in test [2] was 100% (inactive). Also, in test [6] (H69AR cells + 2 uM doxorubicin), the differential viability (reversal) was 12.9% (inactive). In addition, the inhibition (commonly the change of the read-out against control, counted positive when it falls) in test [7] was -3.82% (inactive); in test [8], 6.07% (inactive).
Regarding `COc1ccc(CCn2c(-c3ccco3)nc3nc4ccccc4nc32)cc1`, the viability in test [1] is 108%; in test [3], 108% (inactive); in test [4], 62.8% (inactive); in test [5] it was 25.6% (active); in test [6] (setting [9]), 55.4%; in test [6] (setting [10]), 25.6%. The Her2 level in test [2] was 110% (inactive). Moreover, in test [6] (H69AR cells + 2 uM doxorubicin), the differential viability (reversal) was -29.9% (inactive). Besides, the values for the inhibition in test [7] and in test [8] were -1.62% (inactive) and 1.31% (inactive), respectively.
For `Cc1cccc(-n2nnc(C(=O)NCc3ccccc3)c2N)c1`, the viability in test [1] is 110%; in test [3], 110% (inactive); in test [4], 102% (inactive); in test [5], 90.4% (inactive); in test [6] (setting [9]) it was 87%; in test [6] (setting [10]), 90.4%. Also, the Her2 level in test [2] was 84.5% (inactive). In test [6] (H69AR cells + 2 uM doxorubicin), the differential viability (reversal) is 3.36% (inactive). Also, the inhibition in test [7] is 0.92% (inactive); in test [8] it was -3.45% (inactive).
In the case of `CC(C)COc1ccc(C2NC(=O)NC2=O)cc1` (stereo not given), the viability was 85.5% in test [1]; 85.5% (inactive) in test [3]; 96.3% (inactive) in test [4]; 103% (inactive) in test [5]; 103% in test [6] (setting [9]); 103% in test [6] (setting [10]). Also, in test [2], the Her2 level was 106% (inactive). In addition, the differential viability (reversal) in test [6] (H69AR cells + 2 uM doxorubicin) was -0.53% (inactive). Also, the inhibition in test [7] was -0.52% (inactive); in test [8], -8.67% (inactive).
In the case of `CCN1C(=O)CC(C(=O)Nc2ccc(F)cc2)SC1=Nc1ccc2c(c1)OCO2` (stereo not given), the viability is 136% in test [1]; 136% (inactive) in test [3]; 79.7% (inactive) in test [4]; 86.4% (inactive) in test [5]; 80.4% in test [6] (setting [9]); 86.4% in test [6] (setting [10]). In test [2], the Her2 level is 97% (inactive). For the same molecule, the differential viability (reversal) in test [6] (H69AR cells + 2 uM doxorubicin) was 6.02% (inactive). In addition, the results for the inhibition in test [7] and in test [8] were -2.53% (inactive) and -1.61% (inactive), respectively.
Consider `O=C(CN1C(=O)CC(c2ccco2)Sc2ccccc21)Nc1ccccc1F` (stereo not given), for which the viability in test [1] is 82.5%; in test [3], 82.5% (inactive); in test [4], 72.2% (inactive); in test [5], 84.3% (inactive); in test [6] (setting [9]) it was 80.6%; in test [6] (setting [10]) it was 84.3%. In addition, the Her2 level in test [2] was 82% (inactive). Further, the differential viability (reversal) in test [6] (H69AR cells + 2 uM doxorubicin) was 3.75% (inactive). The inhibition in test [7] is 0% (inactive); in test [8], -0.83% (inactive).
As to `O=C1CC(=O)N(Cc2cccs2)C(=O)N1`, the viability in test [1] is 93.5%; in test [3] it was 93.5% (inactive); in test [4] it was 103% (inactive); in test [5], 101% (inactive); in test [6] (setting [9]) it was 94%; in test [6] (setting [10]), 101%. In addition, the Her2 level in test [2] was 99% (inactive). Moreover, in test [6] (H69AR cells + 2 uM doxorubicin), the differential viability (reversal) was 6.82% (inactive). The inhibition in test [7] was -2.76% (inactive); in test [8], -3.82% (inactive).
As to `COc1cccc(OC)c1C(=O)Nc1cccc(C(C)=O)c1`, the viability in test [1] is 103%; in test [3], 103% (inactive); in test [4], 98.8% (inactive); in test [5], 98.7% (inactive); in test [6] (setting [9]), 92.2%; in test [6] (setting [10]), 98.7%. The Her2 level in test [2] is 99% (inactive). Also, the differential viability (reversal) in test [6] (H69AR cells + 2 uM doxorubicin) is 6.47% (inactive). For the same molecule, the inhibition is -6.27% (inactive) in test [7] and 0.48% (inactive) in test [8].
In the case of `COc1ccc2[nH]c(=O)c(CN(Cc3cccs3)S(=O)(=O)c3cccc4nsnc34)cc2c1`, the viability in test [1] is 96.5%; in test [3], 96.5% (inactive); in test [4], 59.2% (inactive); in test [5], 5.33% (active); in test [6] (setting [9]) it was 5.45%; in test [6] (setting [10]), 5.33%. In addition, the Her2 level in test [2] is 80% (inactive). For the same molecule, the differential viability (reversal) in test [6] (H69AR cells + 2 uM doxorubicin) was -0.125% (inactive). Besides, the inhibition is -6.44% (inactive) in test [7] and 1.43% (inactive) in test [8].
Consider `O=S(=O)(c1ccc2ccccc2c1)N(CC(O)CN1CCOCC1)c1ccccc1` (stereo not given), for which the viability in test [1] is 87%; in test [3] it was 87% (inactive); in test [4], 83.9% (inactive); in test [5] it was 100% (inactive); in test [6] (setting [9]), 81%; in test [6] (setting [10]) it was 100%. The Her2 level in test [2] was 75.5% (inactive). For the same molecule, the differential viability (reversal) in test [6] (H69AR cells + 2 uM doxorubicin) is 19% (inactive). Further, the inhibition in test [7] is -5.87% (inactive); in test [8], -1.13% (inactive).
On to `CC(CCc1ccccc1)NCc1ccncc1` (stereo not given), for which the viability in test [1] was 102%; in test [3], 102% (inactive); in test [4] it was 108% (inactive); in test [5], 84.9% (inactive); in test [6] (setting [9]), 89.2%; in test [6] (setting [10]), 84.9%. For the same molecule, in test [2], the Her2 level is 99.5% (inactive). Further, the differential viability (reversal) in test [6] (H69AR cells + 2 uM doxorubicin) is -4.29% (inactive). Further, the values for the inhibition in test [7] and in test [8] were -6.53% (inactive) and 0.48% (inactive), respectively.
Take `O=C(CN(Cc1ccco1)C(=O)CNS(=O)(=O)c1ccc(Cl)cc1)NCc1ccc(F)cc1`: the viability was 118% in test [1]; 118% (inactive) in test [3]; 83.4% (inactive) in test [4]; 81.4% (inactive) in test [5]; 86.5% in test [6] (setting [9]); 81.4% in test [6] (setting [10]). Also, the Her2 level in test [2] is 106% (inactive). Besides, the differential viability (reversal) in test [6] (H69AR cells + 2 uM doxorubicin) is -5.12% (inactive). Moreover, the results for the inhibition in test [7] and in test [8] were -0.53% (inactive) and 1.77% (inactive), respectively.
Turning to `CN(CC(=O)Nc1ccc2c(c1)OCCO2)S(=O)(=O)c1ccc(Br)s1`, the viability in test [1] was 90.5%; in test [3], 90.5% (inactive); in test [4], 111% (inactive); in test [5], 83.3% (inactive); in test [6] (setting [9]), 94%; in test [6] (setting [10]), 83.3%. For the same molecule, the Her2 level in test [2] is 94.5% (inactive). Moreover, the differential viability (reversal) in test [6] (H69AR cells + 2 uM doxorubicin) is -10.7% (inactive). For the same molecule, the inhibition is -2.63% (inactive) in test [7] and -10.8% (inactive) in test [8].
In the case of `OC(COc1ccccc1)CN1C2=NCCCN2c2ccccc21` (stereo not given), the viability was 80.5% in test [1]; 80.5% (inactive) in test [3]; 97.4% (inactive) in test [4]; 92.6% (inactive) in test [5]; 85% in test [6] (setting [9]); 92.6% in test [6] (setting [10]). The Her2 level in test [2] is 79.5% (inactive). Also, in test [6] (H69AR cells + 2 uM doxorubicin), the differential viability (reversal) was 7.67% (inactive). Also, the values for the inhibition in test [7] and in test [8] were -4.93% (inactive) and 3.11% (inactive), respectively.
For the molecule `Cc1nc2ccc(CCO)cc2s1`, the viability in test [1] was 97.5%; in test [3] it was 97.5% (inactive); in test [4], 102% (inactive); in test [5] it was 93.9% (inactive); in test [6] (setting [9]), 94.8%; in test [6] (setting [10]) it was 93.9%. Also, the Her2 level in test [2] is 95.5% (inactive). In test [6] (H69AR cells + 2 uM doxorubicin), the differential viability (reversal) is -0.945% (inactive). Besides, the inhibition was -5.89% (inactive) in test [7] and 0.79% (inactive) in test [8].
